Measured values reported in PMC9076386 (RSC Advances, 2019).

Columns and labels:
Format in all cases: cell-based
HepG2 cells = experiment: MTT cytotoxicity assay, HepG2; conditions: Homo sapiens, HepG2, read-out: IC50 HepG2
Procedure, shortened: (§1)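 Human lines were grown in RPMI 1640 with 10% FBS at 37 °C and 5% CO2; MCF-7 medium also had glutamine, HEPES and pyruvate. Log-phase cells were seeded, preincubated for 24 h, then treated for 72 h with DMSO-dissolved test compound at 0, 1.25, 2.5, 5, 10 or 20 μM. MTT (5 mg mL−1 stock) was added for 4 h, formazan was dissolved in DMSO and OD was read at 550 nm.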

SKOV3 cells = experiment: MTT cytotoxicity assay, SKOV3; conditions: Homo sapiens, SK-OV-3, read-out: IC50 SKOV3
Procedure, shortened: as §1

HeLa cells = experiment: MTT cytotoxicity assay, HeLa; conditions: Homo sapiens, read-out: IC50 Hela
Procedure, shortened: as §1

## CC(=O)O[C@H]1C(=O)[C@@]2(C)[C@H]([C@H](OC(=O)c3ccccc3)[C@]3(O)C[C@H](OC(=O)[C@H](O)[C@@H](NC(=O)c4ccccc4)c4ccccc4)C(C)=C1C3(C)C)[C@]1(OC(C)=O)CO[C@@H]1C[C@@H]2O [Paclitaxel]
HepG2 cells
  IC50: 1.5 nM
SKOV3 cells
  IC50: 3.8 nM
HeLa cells
  IC50: 3 nM
